Here are results for 25 compounds from ChEMBL document CHEMBL1255564, “A novel series of positive modulators of the AMPA receptor: discovery and structure based hit-to-lead studies” (Bioorg Med Chem Lett, 2010).

≈ marks a conversion by molar mass, not a printed value.

A short description of series [1]: […]. In short, it runs like this:
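Cells washed in low-Ca buffer (pH 7.4, 2 mM CaCl₂) with 0.625 mM probenecid. Glutamate ± compound added in 20 mM CaCl₂ buffer. Ca²⁺ fluorescence read; pEC50 is the mean of two experiments run in duplicate.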

Series [2] in a line: Intrinsic clearance in human liver microsomes. It counts as ADME, Microsome. (Microsomes from liver hold many membrane-bound enzymes, among them those of drug oxidation.)
A short description of series [3]: Intrinsic clearance in rat liver microsomes. It counts as ADME, Microsome.
A short description of series [4]: Aqueous solubility of the compound. It counts as physicochemical.
The nature of series [5]: Permeability from basolateral to apical side of human Caco-2 cells. The format is ADME, cell-based. As to conditions: read-out: permeability.
Series [6] can be described thus: Clearance in Wistar rat at 2 mg/kg, iv. The format is ADME, organism-based. Also noted: dose 2 mg/kg, route intravenous. The following applies: in vivo.
Series [7] is described as follows: Volume of distribution at steady state in Wistar rat at 2 mg/kg, iv. It counts as ADME, organism-based. Also noted: dose 2 mg/kg, route intravenous. As to conditions: in vivo, read-out: Vdss.
A short description of series [8]: Permeability from apical to basolateral side of human Caco-2 cells. It counts as ADME, cell-based. The following applies: read-out: permeability. For orientation: Caco-2 cells form a polarised layer with tight junctions and transporters.
The nature of series [9]: Half life in Wistar rat at 2 mg/kg, iv. The format is ADME, organism-based. Also noted: dose 2 mg/kg, route intravenous. As to conditions: in vivo.

On to `O=C(Cn1nc(C(F)(F)F)c2c1CCCC2)Nc1sc2c(c1C(=O)NC1CNC1)CCCC2`, for which the pEC50 (commonly −log10 of the EC50, conventionally taken in molar units) in series [1] was 6.5.
Consider `NC(=O)c1c(NC(=O)Cn2ccc(C(F)(F)F)n2)sc2c1CCCC2`, for which, in series [1], the pEC50 was found to be 5.3.
`CCc1c(C)sc(NC(=O)Cn2nc(C(F)(F)F)c3c2CCCC3)c1C(N)=O` came in with a pEC50 in series [1] of 6.2.
Turning to `NCCNC(=O)c1c(NC(=O)Cn2nc(C(F)(F)F)c3c2CCCC3)sc2c1CCCC2`, the pEC50 in [1] turned out to be 5.8.
`CS(=O)(=O)NCCNC(=O)c1c(NC(=O)Cn2nc(C(F)(F)F)c3c2CCCC3)sc2c1CCCC2` registered a pEC50 in series [1] of 7.
Consider `NC(=O)c1c(NC(=O)Cn2nc(C(F)(F)F)c3c2CCCC3)sc2c1CCOC2`, for which the microsomal CLint (commonly a measure of how fast metabolising enzymes remove a compound, apart from limits set by blood flow) in [2] was more than 270 µL/min/mg. The compound further displayed a pEC50 in series [1] of 6.7.
In [1], `NC(=O)c1c(NC(=O)Cn2nc(C(F)(F)F)c3cnccc32)sc2c1CCCC2` returned a pEC50 of 6.4. This compound also yielded a microsomal CLint in [3] of 91 µL/min/mg.
`NC(=O)c1c(CO)csc1NC(=O)Cn1nc(C(F)(F)F)c2c1CCCC2` had a pEC50 in series [1] of 5.5.
Still for that read-out and setting: to `O=C(Cn1nc(C(F)(F)F)c2c1CCCC2)Nc1sc2c(c1C(=O)N[C@@H]1CCNC1)CCCC2` belongs 6.6.
As for `NC(=O)c1ccsc1NC(=O)Cn1nc(C(F)(F)F)c2c1CCCC2`, the concentration in solution in series [4] (solubility) came to 10 µg/mL (≈ 26.9 µM). Also, the pEC50 in series [1] stood at 5.2.
For `CCNC(=O)c1c(NC(=O)Cn2nc(C(F)(F)F)c3c2CCCC3)sc2c1CCCC2`, the pEC50 in series [1] was determined as 6.5.
Consider `CN(C)CCNC(=O)c1c(NC(=O)Cn2nc(C(F)(F)F)c3c2CCCC3)sc2c1CCCC2`, for which, in series [1], the pEC50 is 5.2.
For the compound `O=C(Cn1nc(C(F)(F)F)c2c1CCCC2)Nc1sc2c(c1C(=O)NCCO)CCCC2`, the pEC50 in [1] stood at 7.3.
For `NCCCCNC(=O)c1c(NC(=O)Cn2nc(C(F)(F)F)c3c2CCCC3)sc2c1CCCC2`, in series [1], the pEC50 came out at 5.9.
Consider `NCCCNC(=O)c1c(NC(=O)Cn2nc(C(F)(F)F)c3c2CCCC3)sc2c1CCCC2`, for which, in series [5], the Papp B→A came out at 5.5 ×10⁻⁶ cm/s. Further, the microsomal CLint in [2] is 17 µL/min/mg; in [3], 77 µL/min/mg. Further, the clearance (usually a measure of how efficiently the substance is removed, as volume per time) in series [6] was 21 mL/min/kg. Further, in [1], the pEC50 turned out to be 6.4. In series [7], the Vd was 3.8 L/kg. Also, the Papp A→B in [8] was determined as 3.4 ×10⁻⁶ cm/s. Besides, in series [9], the half-life (usually the time in which the quantity being followed falls by half) was 192 min.
Turning to `NC(=O)c1c(NC(=O)Cn2nc(C(F)(F)F)cc2C(F)(F)F)sc2c1CCCC2`, the intrinsic metabolic clearance (microsomal CLint) was 174 µL/min/mg in [2] and 200 µL/min/mg in series [3]. Further, the solubility (commonly the dissolved amount per volume that the medium holds) in series [4] was less than 1 µg/mL. Also, the pEC50 in series [1] stood at 5.8.
For the compound `O=C(Cn1nc(C(F)(F)F)c2c1CCCC2)Nc1sc2c(c1C(=O)N[C@H]1CCNC1)CCCC2`, the pEC50 in [1] came to 5.8.
Take `Cc1cc(C)n(CC(=O)Nc2sc3c(c2C(N)=O)CCCC3)n1`: the pEC50 in series [1] is recorded as less than 4.5.
On the same count and under the same terms, next, `Cc1sc(NC(=O)Cn2nc(C(F)(F)F)c3c2CCCC3)c(C(N)=O)c1C`: 6.1; `O=C(Cn1nc(C(F)(F)F)c2c1CCCC2)Nc1sc2c(c1C(=O)NC1CC1)CCCC2`: 6.2; `NC(=O)c1c(NC(=O)Cn2c(C(F)(F)F)nc3ccccc32)sc2c1CCCC2`: less than 4.5.
`O=C(Cn1nc(C(F)(F)F)c2c1CCCC2)Nc1sc2c(c1C(=O)NCC1CNC1)CCCC2` displayed a pEC50 in series [1] of 6.2.
For the compound `NC(=O)c1c(NC(=O)Cn2nc(C(F)(F)F)c3c2CCCC3)sc2c1CCCC2`, in series [1], the pEC50 amounted to 6.7.
Same read-out and setting: next, `NC(=O)c1c(NC(=O)Cn2nc(C(F)(F)F)c3c2CCCC3)sc2c1CCNC2`: 5.3; `CNCCNC(=O)c1c(NC(=O)Cn2nc(C(F)(F)F)c3c2CCCC3)sc2c1CCCC2`: 5.7.
